From PubChem BioAssay
MEKK2wt PB1 HTS – raises or lowers MEK5 binding to wildtype human MEKK2 PB1 domain. Q9Y2U5. hit rate 1.1% among 290,000. bead flow cytometry, Alexa488-MEK5 binding to MEKK2 WT; actives lie on both sides. binding response (% of control), % at 10 µM; in the data active = binding response below about 67% or above about 130%
MEKK3 PB1 HTS – modulators (inhibitors or enhancers) of MEK5 binding to human MEKK3 PB1 domain; Q99759; bead-based flow cytometry, Alexa488-MEK5 binding to MEKK3; actives lie on both sides; 0 = blocked by unlabeled MEK5, 100 = vehicle; binding response (% of control), % at 10 µM; hit rate 1.4% among 290,000;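 active = binding response more than 3 SD above or below the average of its plate-row segment, actives on both sides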;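 note: Alexa488 bead fluorescence after subtracting the streptavidin-only scavenger bead signal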
UBC13 polyUb – inhibitors of human UBC13 polyubiquitin chain formation | P61088 | TR-FRET | inhibition, % at 20 µM | hit rate 0.47% among 330,000; in the data active = inhibition above about 45%, passing the limit was not always enough
MEKK2 mut-MEK5 – signal of MEK5 binding to mutant human MEKK2 PB1 domain; hit rate 0.35% among 290,000; bead flow cytometry, Alexa488-MEK5 binding to MEKK2 mutant; AID 1530; percent response, % at 10 µM; in the data active = percent response above about 24%, passing the limit was not always enough
Apaf-1 inh – blocks human Apaf-1 apoptosome activity; O14727; reconstituted apoptosome caspase-3 activity, DEVD-Rh110 fluorescence; inhibition, % at 20 µM; hit rate 0.71% among 330,000; AID 489030; active = inhibition of at least 40% at 20 µM
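Medium: Hepes buffer, pH 7.5 / System: biochemical Apaf-1 apoptosome reconstitution / Measured by: Rh110 fluorescence, excitation 480 nm, emission 540 nm / Times: compound with Apaf-1, dATP, procaspase-3 30 min, then 50 min reaction, room temperature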
MEKK2wt confirm – raises or lowers MEK5 binding to wildtype human MEKK2, retest. hit rate 2.4% among 5,900. binding response (% of control), % at 10 µM. bead flow cytometry, Alexa488-MEK5 binding to MEKK2 WT; actives lie on both sides. shares compounds with MEKK3 PB1 HTS; in the data active = binding response below about 16% or above about 210%; inactive = in between
MEKK2mut-MEK5 – signal of MEK5 binding to mutant human MEKK2, retest | percent response, % at 10 µM | AID 1893 | hit rate 2% among 5,900 | shares compounds with MEKK3 PB1 HTS | bead flow cytometry, Alexa488-MEK5 binding to MEKK2 mutant; in the data active = percent response mostly above about 71%, no sharp cut-off; inactive = mostly below about 38%;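 note: higher means compound restores mutant binding toward wildtype level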
MEKK3 confirm – MEKK3-MEK5 PB1 inhibition, single concentration confirmation | shares compounds with MEKK3 PB1 HTS | bead flow cytometry, Alexa488-MEK5 binding to MEKK3; hits give low values | binding response (% of control), % at 10 µM | hit rate 1.8% among 5,900 | AID 1894;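 active = binding response below 72% of control, or above a set upper limit, though filed actives all read lower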;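 note: lower values mean stronger disruption of MEK5 binding to MEKK3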
Large screens that a line does not name were inactive (follow-up assays come after a bar, where shown); ! = a repeat was not active; [ ] = dose if it differs, or a comment. Compounds with a hit are over-represented: about 2.9% of the library has one in this group of screens.

Cc1ccc(-c2nc(NCCN(C)C)c3ccccc3n2)cc1	none
Cc1ccc2nc(Cl)c(C3CC(c4cccs4)=NN3C(=O)CCC(=O)O)cc2c1 (centres undefined)	MEKK3 PB1 HTS 139 | MEKK2wt confirm inactive | MEKK2mut-MEK5 inactive | MEKK3 confirm inactive
Cc1ccc(S(=O)(=O)NCCc2ccncc2)cc1[N+](=O)[O-]	none
CCOC(=O)c1c(NC(=O)c2ccc(N3C(=O)[C@@H]4[C@H](C3=O)[C@H]3C=C[C@@H]4C3)cc2)sc2c1CCCC2	MEKK3 PB1 HTS 145.0 | MEKK2wt confirm inactive | MEKK2mut-MEK5 inactive | MEKK3 confirm inactive
CCOC(=O)Cn1cc(C(=O)C2CC2)c2ccccc21	MEKK2wt PB1 HTS 2.0[inhibitor], MEKK3 PB1 HTS 2.0[inhibitor] | MEKK2wt confirm inactive | MEKK2mut-MEK5 inactive | MEKK3 confirm inactive
CCn1cc(C(=O)NNC(=O)c2ccc(Cl)cc2)c(=O)c2ccc(C)nc21	none
NS(=O)(=O)c1ccc(CNC(=O)c2csc3c2CCCC3)cc1	none
Cc1cc(CN(C)Cc2ccc(OCC(O)CN(C)Cc3ccccc3)cc2)on1 (centres undefined)	none
CN(C)CCCNS(=O)(=O)c1cc(Cl)ccc1Cl	none
O=C(O)c1ccc(-c2sc(Nc3ccccc3)n[n+]2-c2ccccc2)cc1	none
Cc1ccc(C)c(Cn2nnc3c(=O)[nH]c(C4CCN(C(=O)c5ccco5)CC4)nc32)c1	none
COc1cc(/C=C2/C(=N)N3C(=NC2=O)SN=C3S(C)(=O)=O)ccc1OS(=O)(=O)c1ccccc1	none
CC(C)OP(=O)(OC(C)C)C(O)c1ccc2c(c1)OCO2 (centres undefined)	none
CS(=O)(=O)N1CCC(Oc2ccccc2C(=O)NCCCc2cccnc2)CC1	none
N=c1sccn1CC(=O)Nc1ccccc1Sc1ccccc1	MEKK2wt PB1 HTS 178, MEKK3 PB1 HTS 156 | MEKK2wt confirm inactive | MEKK2mut-MEK5 inactive | MEKK3 confirm inactive
O=C(Nc1cc([N+](=O)[O-])ccc1Cl)C1CC1	none
CN(Cc1ccccc1)C(=O)C1CCN(S(=O)(=O)c2ccc(-n3cnnn3)cc2)CC1	none
CC(C)c1ccc(C2C3CSCC=C3C(C#N)=C(N)C2(C#N)C#N)cc1 (centres undefined)	MEKK2wt PB1 HTS 1.0[inhibitor], MEKK3 PB1 HTS 1.0[inhibitor] | MEKK2wt confirm inactive | MEKK2mut-MEK5 inactive | MEKK3 confirm inactive
O=C(/C=C\c1ccccc1OC(=O)c1ccccc1F)c1cc2ccccc2o1	MEKK3 PB1 HTS 135 | MEKK2wt confirm inactive | MEKK2mut-MEK5 inactive | MEKK3 confirm inactive
Cc1c2cc(O)c(=O)cc-2oc2cc(O)c(O)cc12	MEKK2wt PB1 HTS 25.0![inhibitor], MEKK3 PB1 HTS 54.0![inhibitor], UBC13 polyUb inconclusive | MEKK2wt confirm inactive | MEKK2mut-MEK5 inactive | MEKK3 confirm 64.0
CCOc1cc(C2NN=C(c3ccccc3)S2)ccc1OCc1ccccc1Cl (centres undefined)	none
CCN1CCN(c2cc(C)c3cc(NC(=S)N4CCN(c5ccccc5F)CC4)ccc3n2)CC1	MEKK2wt PB1 HTS 148.0 | MEKK2wt confirm inactive | MEKK2mut-MEK5 inactive | MEKK3 confirm inactive
COc1ccccc1C(=O)N/C(=C\c1ccc(Br)cc1)C(=O)NCCO	MEKK3 PB1 HTS 129 | MEKK2wt confirm inactive | MEKK2mut-MEK5 inactive | MEKK3 confirm inactive
O=C(c1sc(N2CCOCC2)nc1-c1ccccc1)N1CCCCC1	MEKK3 PB1 HTS 131 | MEKK2wt confirm inactive | MEKK2mut-MEK5 inactive | MEKK3 confirm inactive
O=C1c2ccc([N+](=O)[O-])cc2C(=O)N1Cc1cccnc1	MEKK2 mut-MEK5 25 | MEKK2wt confirm inactive | MEKK2mut-MEK5 inactive | MEKK3 confirm inactive
CCOC(=O)CSC1=N/C(=C\c2cc(OC)c(OC)c(OC)c2)C(=O)N1C	MEKK3 PB1 HTS 153.0 | MEKK2wt confirm inactive | MEKK2mut-MEK5 inactive | MEKK3 confirm inactive
CCCN1CCC(=O)N([C@H](CSc2ccc(C)cc2)c2ccccc2)CC1	MEKK2wt PB1 HTS 157 | MEKK2wt confirm inactive | MEKK2mut-MEK5 inactive | MEKK3 confirm inactive
